Tests used:
[1] = Inhibition of recombinant HIV1 HXB2 reverse transcriptase RDDP activity assessed as reduction in biotin/digoxin-dU incorporation into polirA-oligodU template primer measured after 30 mins by ELISA; set-up: species or system HIV-1 M:B_HXB2R
Outline: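 Purified recombinant HIV-1 RT (HXB2 clone), 3 U, incubated with compounds over a concentration range and poly(rA)-oligo(dU). Biotin- and digoxin-labelled dU (equimolar) incorporated at 37 °C for 30 min, stopped with 0.5 M EDTA. Product captured on streptavidin-coated plates and detected with peroxidase-tagged anti-digoxin antibody. Absorbance read at 570 nm against 690 nm reference. IC50 from linear regression of dose-response curves.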

[2] = Cytotoxicity against human PBMC assessed as reduction in cell viability after 72 hrs by XTT assay; format: tissue-based
Outline: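 Primary human PBMCs, 2×10^4 cells/well, exposed to compounds at several concentrations for 72 h. XTT (5 mg/mL) with 0.01 % PMS in DMEM then added for 4 h at 37 °C. Absorbance read at 492 and 620 nm. CC50 obtained by linear regression of dose-response curves.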

[3] = Protection index, ratio of azidothymidine CC50 to test compound CC50 for human PBMC; format: ADME, tissue-based; conditions: read-out: PI
[4] = tested on: HIV1 HXB2 reverse transcriptase RDDP activity; assay: Selectivity index, ratio of CC50 for human PBMC to IC50 for inhibition of recombinant HIV1 HXB2 reverse transcriptase RDDP activity; format: toxicity; conditions: read-out: Ratio CC50/IC50

IC50 [1]	Structure (SMILES)	CC50 at 72 h [2]	selectivity ratio [3]	selectivity ratio [4]
2.6 µM	O=C(Nc1ccccc1)c1cn([C@@H]2O[C@H](CO)[C@@H](O)[C@H]2O)c2ccc(Cl)cc2c1=O	> 1000 µM	> 10	
8.6 µM	O=C(OC[C@H]1O[C@@H](n2cc(C(=O)NC3CCCCC3)c(=O)c3cc(Cl)ccc32)[C@H](OC(=O)c2ccccc2)[C@@H]1OC(=O)c1ccccc1)c1ccccc1	> 1000 µM	> 10	
8 µM	O=C(Nc1ccc(Cl)cc1)c1cn([C@@H]2O[C@H](CO)[C@@H](O)[C@H]2O)c2ccc(Cl)cc2c1=O	> 1000 µM	> 10	
0.05 µM	Cc1cn([C@H]2C[C@H](N=[N+]=[N-])[C@@H](CO)O2)c(=O)[nH]c1=O [ZIDOVUDINE]	126 µM		
16.6 µM	Cc1ccc(NC(=O)c2cn([C@@H]3O[C@H](COC(=O)c4ccccc4)[C@@H](OC(=O)c4ccccc4)[C@H]3OC(=O)c3ccccc3)c3ccc(Cl)cc3c2=O)cc1	> 1000 µM	> 10	
7.3 µM	O=C(OC[C@H]1O[C@@H](n2cc(C(=O)Nc3ccc(F)cc3)c(=O)c3cc(Cl)ccc32)[C@H](OC(=O)c2ccccc2)[C@@H]1OC(=O)c1ccccc1)c1ccccc1	> 1000 µM	> 10	
1.4 µM	O=C(OC[C@H]1O[C@@H](n2cc(C(=O)NCc3ccc(Cl)cc3)c(=O)c3ccccc32)[C@H](OC(=O)c2ccccc2)[C@@H]1OC(=O)c1ccccc1)c1ccccc1	1490 µM	> 10	998
1.6 µM	Cc1ccc2c(c1)c(=O)c(C(=O)NCc1ccc(Cl)cc1)cn2[C@@H]1O[C@H](COC(=O)c2ccccc2)[C@@H](OC(=O)c2ccccc2)[C@H]1OC(=O)c1ccccc1	1390 µM	> 10	830
19.5 µM	O=C(OC[C@H]1O[C@@H](n2cc(C(=O)Nc3ccccc3)c(=O)c3cc(Cl)ccc32)[C@H](OC(=O)c2ccccc2)[C@@H]1OC(=O)c1ccccc1)c1ccccc1	> 1000 µM	> 10	
6.8 µM	COc1ccc(NC(=O)c2cn([C@@H]3O[C@H](COC(=O)c4ccccc4)[C@@H](OC(=O)c4ccccc4)[C@H]3OC(=O)c3ccccc3)c3ccc(Cl)cc3c2=O)cc1	> 1000 µM	> 10	
9.9 µM	O=C(OC[C@H]1O[C@@H](n2cc(C(=O)Nc3ccc(Cl)cc3)c(=O)c3cc(Cl)ccc32)[C@H](OC(=O)c2ccccc2)[C@@H]1OC(=O)c1ccccc1)c1ccccc1	> 1000 µM	> 10	
2.9 µM	O=C(OC[C@H]1O[C@@H](n2cc(C(=O)NCc3ccc(Cl)cc3)c(=O)c3cc(C(F)(F)F)ccc32)[C@H](OC(=O)c2ccccc2)[C@@H]1OC(=O)c1ccccc1)c1ccccc1	> 1000 µM	> 10	
5.8 µM	O=C(Nc1ccc(F)cc1)c1cn([C@@H]2O[C@H](CO)[C@@H](O)[C@H]2O)c2ccc(Cl)cc2c1=O	> 1000 µM	> 10	
2.8 µM	O=C(OC[C@H]1O[C@@H](n2cc(C(=O)NCc3ccc(Cl)cc3)c(=O)c3cc(F)ccc32)[C@H](OC(=O)c2ccccc2)[C@@H]1OC(=O)c1ccccc1)c1ccccc1	> 1000 µM	> 10	
8.8 µM	O=C(OC[C@H]1O[C@@H](n2cc(C(=O)NCc3ccc(Cl)cc3)c(=O)c3cc(Cl)ccc32)[C@H](OC(=O)c2ccccc2)[C@@H]1OC(=O)c1ccccc1)c1ccccc1	> 1000 µM	> 10	
3.4 µM	COc1ccc(NC(=O)c2cn([C@@H]3O[C@H](CO)[C@@H](O)[C@H]3O)c3ccc(Cl)cc3c2=O)cc1	> 1000 µM	> 10	

Structure (SMILES)	IC50 [1]	CC50 at 72 h [2]	selectivity ratio [3]	selectivity ratio [4]
O=C(NC1CCCCC1)c1cn([C@@H]2O[C@H](CO)[C@@H](O)[C@H]2O)c2ccc(Cl)cc2c1=O	22.4 µM	> 1000 µM	> 10	
O=C(NCc1ccc(Cl)cc1)c1cn([C@@H]2O[C@H](CO)[C@@H](O)[C@H]2O)c2ccc(F)cc2c1=O	3.9 µM	> 1000 µM	> 10	
O=C(NCc1ccc(Cl)cc1)c1cn([C@@H]2O[C@H](CO)[C@@H](O)[C@H]2O)c2ccc(C(F)(F)F)cc2c1=O	3.9 µM	> 1000 µM	> 10	
Cc1ccc2c(c1)c(=O)c(C(=O)NCc1ccc(Cl)cc1)cn2[C@@H]1O[C@H](CO)[C@@H](O)[C@H]1O	4.3 µM	> 1000 µM	> 10	
O=C(NCc1ccc(Cl)cc1)c1cn([C@@H]2O[C@H](CO)[C@@H](O)[C@H]2O)c2ccccc2c1=O	29.2 µM	> 1000 µM	> 10	
O=C(NCc1ccc(Cl)cc1)c1cn([C@@H]2O[C@H](CO)[C@@H](O)[C@H]2O)c2ccc(Cl)cc2c1=O	18.4 µM	> 1000 µM	> 10	

Source: ChEMBL document CHEMBL4765283, “Design, synthesis, in vitro and in silico studies of novel 4-oxoquinoline ribonucleoside derivatives as HIV-1 reverse transcriptase inhibitors” (Eur J Med Chem, 2020)
